Laboratory results from ChEMBL document CHEMBL1153629, “Antitumor activity of deoxypodophyllotoxin isolated from Anthriscus sylvestris: Induction of G2/M cell cycle arrest and caspase-dependent apoptosis” (2009).
Active and inactive are the calls of the source. No cut-off for these calls is given here.

Key:
HeLa [1] = assay: Antiproliferative activity against human HeLa cells at 0.1 uM after 24 hrs; assay type: functional, cell-based
In short: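 HeLa cells grown in DMEM with FBS were seeded in 96-well plates and exposed for 12, 24 or 48 h to compound dissolved in DMSO (final DMSO under 0.1%). WST-8 (Cell Counting Kit-8) was added, and OD at 450 nm was read after 30 min. Survival was expressed as % of untreated control, in triplicate, with two further independent experiments.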

[2] = Inhibition of tubulin polymerization by turbidity assay
In short: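 Turbidity assay: tubulin in reaction buffer with GTP at 37 °C, test agent at 0.25 and 0.50 µM, taxol 0.1 µM as positive control. A340 read every 30 s for 60 min with gentle plate agitation.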

HeLa [3] = assay: Cell cycle arrest in human HeLa cells assessed as accumulation at G1 phase at 0.5 uM after 12 hrs using propidium iodide staining by FACS analysis; assay type: functional
In short: (§1)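 HeLa cells grown in DMEM/FBS, 24 h to adhere, then given 0.5 µM from DMSO stock (DMSO <0.1% in medium). Harvested at 0, 12, 24 and 48 h, PBS-washed and fixed in 70% ethanol. Stained with 50 µg/ml propidium iodide plus 100 µg/ml RNase A at 37 °C in the dark for ≥3 h. Read by flow cytometry; sub-G1 fraction scored as apoptotic.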

HeLa [4] = assay: Cell cycle arrest in human HeLa cells assessed as accumulation at G2 phase at 0.5 uM after 24 hrs using propidium iodide staining by FACS analysis; assay type: functional; in short: as §1
HeLa [5] = assay: Cell cycle arrest in human HeLa cells assessed as accumulation at G1 phase at 0.5 uM after 24 hrs using propidium iodide staining by FACS analysis; assay type: functional; in short: as §1
HeLa [6] = assay: Cell cycle arrest in human HeLa cells assessed as accumulation at S phase at 0.5 uM after 24 hrs using propidium iodide staining by FACS analysis; assay type: functional; in short: as §1
HeLa [7] = assay: Induction of apoptosis in human HeLa cells assessed as PARP cleavage after 24 to 48 hrs by Western blot analysis; assay type: functional, cell-based
In short: (§2)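 HeLa cells treated with 0.5 µM for 0–48 h (sampled at 0, 3, 6, 12, 24, 48 h). Whole-cell lysates made in 20 mM HEPES pH 7.2, 1% Triton X-100, 10% glycerol, 150 mM NaCl, leupeptin, 1 mM PMSF. Lysates run on SDS–PAGE, immunoblotted with the indicated antibodies, GAPDH as loading control.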

HeLa [8] = assay: Induction of apoptosis in human HeLa cells assessed as breakdown of nuclei by immunostaining method; assay type: functional, cell-based
In short: (§3)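 HeLa cells exposed to 0.5 µM for 48 h. Microtubules stained with anti-α-tubulin and an Alexa Fluor 488 secondary antibody, DNA with TO-PRO-3 iodide. Fragmented nuclei scored by confocal microscopy.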

HeLa [9] = assay: Cell cycle arrest in human HeLa cells assessed as accumulation at sub G1 phase at 0.5 uM after 12 hrs using propidium iodide staining by FACS analysis; assay type: functional; in short: as §1
HeLa [10] = assay: Cell cycle arrest in human HeLa cells assessed as accumulation at sub G1 phase at 0.5 uM after 24 hrs using propidium iodide staining by FACS analysis; assay type: functional; in short: as §1
HeLa [11] = assay: Cell cycle arrest in human HeLa cells assessed as accumulation at G2 phase at 0.5 uM after 12 hrs using propidium iodide staining by FACS analysis; assay type: functional; in short: as §1
HeLa [12] = assay: Cell cycle arrest in human HeLa cells assessed as accumulation at G2 phase at 0.5 uM after 48 hrs using propidium iodide staining by FACS analysis; assay type: functional; in short: as §1
HeLa [13] = assay: Cell cycle arrest at G2/M phase in human HeLa cells assessed as decrease in cyclin A expression at 0.5 uM after 48 hrs by Western blot analysis; assay type: functional, cell-based; in short: as §2
HeLa [14] = assay: Induction of apoptosis in human HeLa cells assessed as caspase 3 cleavage at 0.5 uM; assay type: functional, cell-based; conditions: TDE = time-dependent effect; in short: as §2
HeLa [15] = assay: Cell cycle arrest in human HeLa cells assessed as accumulation at G1 phase at 0.5 uM after 48 hrs using propidium iodide staining by FACS analysis; assay type: functional; in short: as §1
HeLa [16] = assay: Cell cycle arrest in human HeLa cells assessed as accumulation at sub G1 phase at 0.5 uM after 48 hrs using propidium iodide staining by FACS analysis; assay type: functional; in short: as §1
HeLa [17] = assay: Inhibition of microtubule assembly in human HeLa cells assessed as loss of stabilization of microtubule bundles by immunofluorescence staining; assay type: cell-based
In short: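 HeLa cells given 0.25 µM for 24 h alongside DMSO vehicle and 0.1 µM taxol controls. Indirect immunofluorescence with anti-α-tubulin and an Alexa Fluor 488 secondary antibody; microtubule network imaged by spectral confocal microscopy.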

HeLa [18] = assay: Induction of apoptosis in human HeLa cells assessed as fragmentation of chromosomal DNA by immunostaining method; assay type: functional, cell-based; in short: as §3
HeLa [19] = assay: Induction of apoptosis in human HeLa cells assessed as caspase 7 cleavage at 0.5 uM; assay type: functional, cell-based; conditions: TDE = time-dependent effect; in short: as §2
HeLa [20] = assay: Cell cycle arrest in human HeLa cells assessed as accumulation at S phase at 0.5 uM after 12 hrs using propidium iodide staining by FACS analysis; assay type: functional; in short: as §1
HeLa [21] = assay: Antiproliferative activity against human HeLa cells at 0.25 uM after 24 hrs; assay type: functional, cell-based
In short: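 HeLa cells in 96-well culture, treated for 12, 24 and 48 h, done in triplicate; after treatment, incubated 24 h more at 37 °C, 5% CO2. WST-8 (Cell Counting Kit-8) added, OD read at 450 nm after 30 min. Survival expressed relative to untreated cells; two further independent experiments.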

HeLa [22] = assay: Cell cycle arrest at G2/M phase in human HeLa cells assessed as increase in cyclin B1 expression at 0.5 uM after 3 to 24 hrs by Western blot analysis; assay type: functional, cell-based; in short: as §2
HeLa [23] = assay: Cell cycle arrest in human HeLa cells assessed as accumulation at S phase at 0.5 uM after 48 hrs using propidium iodide staining by FACS analysis; assay type: functional; in short: as §1

With CC(=O)O[C@H]1C(=O)[C@@]2(C)[C@H]([C@H](OC(=O)c3ccccc3)[C@]3(O)C[C@H](OC(=O)[C@H](O)[C@@H](NC(=O)c4ccccc4)c4ccccc4)C(C)=C1C3(C)C)[C@]1(OC(C)=O)CO[C@@H]1C[C@@H]2O the Activity (HeLa [1]) was “Active” and the Activity [2] was “inactive”.

In the case of COc1cc([C@@H]2c3cc4c(cc3C[C@H]3COC(=O)[C@@H]32)OCO4)cc(OC)c1OC [DESOXYPODOPHYLLOTOXIN], the Activity (HeLa [3]) was 12%, the Activity (HeLa [4]) was 87.8% and the Activity (HeLa [5]) was 3.5%. For the same molecule, the Activity (HeLa [6]) was 8.6%, the Activity (HeLa [7]) was “Active” and the Activity (HeLa [8]) was “Active”. For the same molecule, the Activity (HeLa [9]) was 0.2%, the Activity (HeLa [10]) was 4.5% and the Activity (HeLa [11]) was 58.9%. The Activity (HeLa [12]) was 82.1%, the Activity (HeLa [13]) was “Active” and the Activity (HeLa [14]) was “tde”. The Activity (HeLa [15]) was 6.8%, the Activity (HeLa [16]) was 29.7% and the Activity (HeLa [17]) was “inactive”. The Activity (HeLa [18]) was “Active”, the Activity (HeLa [19]) was “tde” and the Activity (HeLa [20]) was 28.9%. The Activity (HeLa [21]) was “Active”, the Activity [2] was “Dose-dependent effect” and the Activity (HeLa [22]) was “Active”. For the same molecule, the Activity (HeLa [23]) was 11%.
